Assay results collected from several papers.
Protocols differ between the studies behind these lines.
Target: Protein kinase C delta type (PRKCD, Homo sapiens, UniProt Q05655)

The remaining signal of Oc1cccc(-c2nc(N3CCOCC3)c3oc4ncccc4c3n2)c1 is reported as 96% (cell-free assay; 0.5 µM).
CSc1cccnc1N1CCN(Cc2nc3ccccc3[nH]2)CC1 has a remaining binding of 100% (cell-free assay, competition with immobilised ligand; 1 µM).
With Cc1ccc(C(=O)Nc2ccc(CN3CCN(C)CC3)c(C(F)(F)F)c2)cc1C#Cc1cnc2cccnn12 the remaining activity was 64% (enzyme activity; 23.5 nM).
CC(C)c1ccc(NC(=O)c2cccs2)c(-c2nc3ccccc3[nH]c2=O)c1 has an activity vs control of 104% (enzyme activity, inhibitor; 1 µM).
With Cc1ccc(NC(=O)c2ccc(C)c(C(F)(F)F)c2)cc1C#Cc1nn(C2CCC(O)CC2)c2ncnc(N)c12 (stereo not shown) the remaining signal was 96% (cell-free assay; 10 µM).
CCC(=O)N[C@H]1CC[C@@H](C(=O)N(C)c2ccc(-c3nc4ccccc4o3)cc2)C1 has a remaining binding of 100% (cell-free assay, competition with immobilised ligand; 1 µM).
The remaining signal of Oc1ccc(-c2nc(-c3ccncc3)c(-c3ccc(F)cc3)[nH]2)cc1 is reported as 99.3% (cell-free assay; 0.5 µM).
For CC(=O)Nc1c(C(C)=O)c(=O)n(C)c2nc(-c3ccc(Cl)cc3Cl)c(-c3ccc(Cl)cc3)cc12, the remaining binding was 100% (cell-free assay, competition with immobilised ligand; 1 µM).
Cn1cnc(Br)c1C1=CN(c2ncnc3[nH]cnc23)CCS1 gave an inhibition of 29% (enzyme activity, inhibitor, radiometric; 50 nM).
The remaining activity of CC(C)(C)c1nc2c(s1)c1nc(N)ncc1c1ccc(NS(=O)(=O)c3c(F)cccc3F)c(F)c12 is reported as 100% (enzyme activity, inhibitor, radiometric; 1 µM).
The remaining activity of CC(C)(O)[C@H]1CC[C@H](Nc2ccc3ncc(-c4cccc(C(F)(F)F)c4)n3n2)CC1 is reported as 84.2% (enzyme activity, inhibitor; 1 µM).
COc1cc2ncnc(Nc3ccc(Oc4ccccc4)c(C)c3C)c2cc1OC has an inhibition of 23% (enzyme activity, inhibitor; 1 µM).
With CCCOc1ccc(OC)c(F)c1C(=O)c1ccc(C(=O)N[C@@H]2CNC[C@H]2NC(=O)c2ccc3[nH]ncc3c2)cc1 the remaining activity was 68% (enzyme activity, inhibitor; 0.75 µM).
O=C(O)[C@H]1[C@H](Cn2nnc3ccccc3c2=O)CC[C@@H]1C(=O)c1ccc(OCCC2CCOCC2)cc1 has a remaining binding of 100% (cell-free assay, competition with immobilised ligand; 1 µM).
With Cn1cncc1C1=CN(c2ncnc3[nH]cnc23)CCS1 the inhibition was 81.1% (enzyme activity, inhibitor, radiometric; 2 µM).
With CC/C(=N\NC(=O)NCc1cccc(O)c1)c1ccc(O)c(C)c1O the inhibition was 24.6% (enzyme activity, inhibitor; 0.1 µM).
The remaining binding of CC(=O)C1=C(C)N(c2cccc(C(F)(F)F)c2)C(=O)N[C@@H]1c1ccc(C#N)nc1 is reported as 100% (cell-free assay, competition with immobilised ligand; 1 µM).
N#CCCc1ccc2c(c1)-c1[nH]c3ccc([N+](=O)[O-])cc3c1CC(=O)N2 gave a remaining signal of 74.9% (cell-free assay; 0.5 µM).
For Cc1sc(C(=O)NC2COC2)cc1-n1cc(NC(=O)Nc2c(F)cccc2Cl)cn1, the remaining activity was 98% (enzyme activity, inhibitor; 10 µM).
For C[C@@]1(Cc2ccc(C#N)cc2)C(=O)N(c2cc(Cl)cc(Cl)c2)c2ncc(C(=O)NC3(c4nc(C5CCC5)no4)CC3)n21, the remaining binding was 100% (cell-free assay, competition with immobilised ligand; 1 µM).
CNC(=O)c1cc(Oc2ccc(NC(=O)Nc3ccc(Cl)c(C(F)(F)F)c3)cc2)ccn1 has an inhibition of -6% (enzyme activity, inhibitor; 10 µM).
The remaining activity of COc1cc(Cl)c(C(=O)N[C@@H](CN[C@H]2CC[C@@H](N)CC2)Cc2ccc(C#N)cc2)cc1-c1ccc(CN[C@H](C)c2ccc(C)cc2)o1 is reported as 100% (enzyme activity, inhibitor; 1 µM).
The inhibition of CN1CC(Oc2cnc(C#N)cc2-c2ccn3nc(NC(=O)C4CC4)cc3c2)C1 is reported as 3% (enzyme activity, inhibitor; 1 µM).
For COCCOc1nc(-c2ccc(Cl)nc2)nc2c1CN(C(=O)c1ncn3ccccc13)CC2, the remaining binding was 100% (cell-free assay, competition with immobilised ligand; 0.1 µM).
With C[C@@H](N)[C@H]1CC[C@H](C(=O)Nc2ccncc2)CC1 the inhibition was 82.5% (enzyme activity, inhibitor, TR-FRET; 10 µM).
